From ChEMBL document CHEMBL3580647, “Discovery of potent indenoisoquinoline topoisomerase I poisons lacking the 3-nitro toxicophore” (J Med Chem, 2015) come the findings set out here.

Each structure is given as a SMILES string. The source made the active and inactive calls. The calls are words filed in the database; no cut-off is given here.

Test [1] addresses T1, DNA topoisomerase 1 (Homo sapiens) (UniProt P11387).
T1 sequence (whole entry): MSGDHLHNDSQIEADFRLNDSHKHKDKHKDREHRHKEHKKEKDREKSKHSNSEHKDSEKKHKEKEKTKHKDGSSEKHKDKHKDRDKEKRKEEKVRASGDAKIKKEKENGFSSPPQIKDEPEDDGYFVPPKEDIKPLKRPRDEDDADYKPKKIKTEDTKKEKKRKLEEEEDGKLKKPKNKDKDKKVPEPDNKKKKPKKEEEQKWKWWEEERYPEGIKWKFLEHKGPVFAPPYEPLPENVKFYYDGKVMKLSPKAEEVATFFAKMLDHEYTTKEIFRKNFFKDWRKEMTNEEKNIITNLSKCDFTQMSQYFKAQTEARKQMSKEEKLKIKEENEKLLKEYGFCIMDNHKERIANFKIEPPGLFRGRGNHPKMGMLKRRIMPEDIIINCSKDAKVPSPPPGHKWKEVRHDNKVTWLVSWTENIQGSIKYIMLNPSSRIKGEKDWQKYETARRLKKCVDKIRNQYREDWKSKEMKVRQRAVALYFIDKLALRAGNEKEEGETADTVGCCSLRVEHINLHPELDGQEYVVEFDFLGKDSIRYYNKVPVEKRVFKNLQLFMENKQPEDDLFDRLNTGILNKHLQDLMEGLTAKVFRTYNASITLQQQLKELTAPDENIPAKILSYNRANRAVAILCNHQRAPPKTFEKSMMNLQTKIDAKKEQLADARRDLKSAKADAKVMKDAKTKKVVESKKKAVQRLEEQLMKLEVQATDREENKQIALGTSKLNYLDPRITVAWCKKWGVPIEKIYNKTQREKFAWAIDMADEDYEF
Briefly: Inhibition of recombinant topoisomerase 1 (unknown origin) assessed as DNA cleavage using 3'-[32P]-labeled 117-bp DNA oligonucleotide at 0.1 uM by PAGE assay. Summed up:
(§1)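 Approx. 2 nM 3′-[³²P]-labeled double-stranded DNA incubated with recombinant Top1 and compound at 0.1, 1, 10 or 100 μM for 20 min at 25 °C. Stopped with 0.5% SDS and run on a denaturing gel. […] Run twice.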

The target in test [2] is T1, DNA topoisomerase 1 (Homo sapiens). The test can be described thus: Inhibition of recombinant topoisomerase 1 (unknown origin) assessed as DNA cleavage using 3'-[32P]-labeled 117-bp DNA oligonucleotide at 1 uM by PAGE assay. Also on record: Activity: scale not given: the % may be the effect or the level left. Put shortly:
as §1

Test [3] has the same target. Briefly: Inhibition of recombinant topoisomerase 1 (unknown origin) assessed as DNA cleavage using 3'-[32P]-labeled 117-bp DNA oligonucleotide at 10 uM by PAGE assay. Put shortly: as §1
The target is the same in test [4]. Briefly: Inhibition of recombinant topoisomerase 1 (unknown origin) assessed as DNA cleavage using 3'-[32P]-labeled 117-bp DNA oligonucleotide at 100 uM by PAGE assay. Summed up: as §1
Test [5] can be described thus: Growth inhibition of human NCI60 cells assessed as cell growth at 10 uM. In kind it is functional. To be noted: read-out: Activity. Put shortly: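 NCI-60 single-dose screen at 10 μM across ~60 human cancer cell lines. Reported as growth percent relative to vehicle-treated control, averaged over all lines tested as a mean growth percent.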
The subject of a further test is HOP-62. The test can be described thus: Growth inhibition of human HOP62 cells by five-dose growth inhibition assay. It counts as functional.
A further test has as its system HCT-116. The test can be described thus: Growth inhibition of human HCT116 cells by five-dose growth inhibition assay. It counts as functional.
A short description of test [6]: Growth inhibition of human SF539 cells by five-dose growth inhibition assay. It counts as functional. To be noted: SF-539.
In the next test the test system is UACC-62. The test can be described thus: Growth inhibition of human UACC62 cells by five-dose growth inhibition assay. It counts as functional.
Another test relates to OVCAR-3. The test can be described thus: Growth inhibition of human OVCAR3 cells by five-dose growth inhibition assay. It counts as functional.
The next test concerns SN12C. Briefly: Growth inhibition of human SN12C cells by five-dose growth inhibition assay. In kind it is functional.
In the next test the test system is MCF7. The test can be described thus: Growth inhibition of human MCF7 cells by five-dose growth inhibition assay. It counts as functional.
Another test concerns DU-145. Briefly: Growth inhibition of human DU145 cells by five-dose growth inhibition assay. It counts as functional.

Turning to `O=C1c2ccccc2-c2c1c1ccc(F)cc1c(=O)n2CCCN1CCOCC1`, the inhibition result in test [1], in test [2], in test [3] and in test [4] was “Active” in each case. In addition, the Activity in test [2] came to 75%. Besides, the growth at 10 µM in test [5] came to 30.3%. The GI50 amounted to 2090 nM with HOP-62; 1290 nM in the test with HCT-116; 2950 nM in [6]; 1380 nM with UACC-62; 4270 nM with OVCAR-3; 2340 nM with SN12C. The same compound registered a GI50 in the test on MCF7 of 347 nM.
With `O=C1c2ccccc2-c2c1c1cc(C(F)(F)F)ccc1c(=O)n2CCCn1ccnc1`, in test [2], the Activity stood at 20%. Moreover, the growth at 10 µM in test [5] was 49.3%.
With `O=C1c2ccccc2-c2c1c1ccc([N+](=O)[O-])cc1c(=O)n2C[C@H](O)CO`, the Activity in test [2] came to 100%.
For `N#Cc1ccc2c3c(n(CCCn4ccnc4)c(=O)c2c1)-c1ccccc1C3=O`, the Activity in test [2] was determined as 50%. For the same compound, the growth at 10 µM in test [5] was determined as 41.1%. Moreover, the GI50 came out at 537 nM in the test with HOP-62; 112 nM in the test with HCT-116; 501 nM in test [6]; 407 nM in the test with UACC-62; 4680 nM in the test with OVCAR-3; 575 nM in the test on SN12C. Moreover, the 50% growth inhibitory concentration (GI50) in the test with DU-145 was 562 nM; with MCF7 it was 33 nM.
For the compound `O=C1c2ccccc2-c2c1c1ccc(I)cc1c(=O)n2CCCn1ccnc1`, the Activity in [2] is 50%. Moreover, the growth at 10 µM in [5] was found to be 43.5%. Also, the GI50 with HOP-62 is 437 nM; in the test on HCT-116 it was 200 nM; in test [6], 550 nM; in the test on UACC-62 it was 2290 nM; in the test on OVCAR-3, 3890 nM; in the test with SN12C it was 708 nM. Besides, the GI50 in the test on DU-145 was found to be 603 nM; with MCF7, 74 nM.
`CC[C@@]1(O)C(=O)OCc2c1cc1n(c2=O)Cc2cc3c(CN(C)C)c(O)ccc3nc2-1` [TOPOTECAN]: the Activity in test [2] was found to be 100%. The GI50 in the test with HCT-116 was determined as 30 nM; in test [6], 10 nM; in the test on SN12C, 20 nM.
`O=C1c2ccccc2-c2c1c1ccc([N+](=O)[O-])cc1c(=O)n2CCCn1ccnc1`: the Activity in test [2] was determined as 100%. In the test with MCF7, the GI50 was found to be 2170 nM.
For the compound `N#Cc1ccc2c3c(n(CCCN4CCOCC4)c(=O)c2c1)-c1ccccc1C3=O`, the Activity in test [2] was 50%. Moreover, the growth at 10 µM in [5] worked out at 102%.
The corresponding values for `N#Cc1ccc2c3c(n(C[C@H](O)CO)c(=O)c2c1)-c1ccccc1C3=O` are 20% and 42.6%.
Consider `O=C1c2ccccc2-c2c1c1ccc(Cl)cc1c(=O)n2CCCn1ccnc1`, for which the inhibition result in [1], in [2], in [3] and in [4] was “Active” throughout. Also, the Activity in [2] is 75%. For the same compound, in [5], the growth at 10 µM came out at 0.06%. The GI50 was 204 nM in [6], 74 nM in the test with UACC-62, 110 nM in the test with SN12C and 31 nM in the test on MCF7.
Regarding `CSc1ccc2c3c(n(CCCn4ccnc4)c(=O)c2c1)-c1ccccc1C3=O`, the Activity in test [2] is 20%. Further, in test [5], the growth at 10 µM worked out at 42.6%.
The corresponding values for `O=C1c2ccccc2-c2c1c1ccncc1c(=O)n2CCCn1ccnc1` are 20% and 47.5%.
The corresponding values for `O=C1c2ccccc2-c2c1c1ccc(F)cc1c(=O)n2C[C@H](O)CO` are 50% and 61.1%.
On the same counts, the results for `O=C1c2ccccc2-c2c1c1ccc(Br)cc1c(=O)n2CCCN1CCOCC1` are 75% and 84%.
Turning to `O=C1c2ccccc2-c2c1c1ccc(Cl)cc1c(=O)n2C[C@H](O)CO`, the Activity in [2] was found to be 50%. Further, the growth at 10 µM in test [5] came out at 14.5%. Moreover, the GI50 came to 692 nM in the test with HOP-62; 437 nM in the test with HCT-116; 417 nM in test [6]; 398 nM with UACC-62; 2240 nM with OVCAR-3; 977 nM with SN12C. Moreover, the GI50 in the test on DU-145 turned out to be 2090 nM; in the test with MCF7, 257 nM.
Take `O=C1c2ccccc2-c2c1c1ccc(Br)cc1c(=O)n2CCCn1ccnc1`: in test [2], the Activity came to 50%. Besides, in [5], the growth at 10 µM is 27.3%. The GI50 in the test with HOP-62 was found to be 513 nM; in the test on HCT-116, 251 nM; in test [6], 676 nM; in the test on UACC-62, 427 nM; in the test with OVCAR-3, 3310 nM; with SN12C it was 468 nM. Besides, the GI50 in the test on DU-145 came to 676 nM; in the test on MCF7 it was 191 nM.
Consider `CN(C)CCCn1c2c(c3ccncc3c1=O)C(=O)c1ccccc1-2`, for which the Activity in [2] turned out to be 50%. In addition, the GI50 in [6] was 708 nM; with SN12C it was 955 nM; in the test with DU-145 it was 977 nM; in the test on MCF7, 331 nM.
For the compound `O=C1c2ccccc2-c2c1c1ccc([N+](=O)[O-])cc1c(=O)n2CCCN1CCOCC1`, in [2], the Activity was 70%.
As to `O=C1c2ccccc2-c2c1c1ccc(Br)cc1c(=O)n2C[C@H](O)CO`, the Activity in test [2] is 50%. Also, the growth at 10 µM in [5] is 46.8%.
On the same counts, the results for `O=C1c2ccccc2-c2c1c1ccc(C(F)(F)F)cc1c(=O)n2C[C@H](O)CO` are 20% and 52.2%.
As to `O=C1c2ccccc2-c2c1c1ccc(C(F)(F)F)cc1c(=O)n2CCCn1ccnc1`, the Activity in test [2] was 20%. The growth at 10 µM in test [5] was determined as 6.57%. Also, the GI50 with HOP-62 stood at 407 nM; in the test with HCT-116, 646 nM; in test [6], 1290 nM; in the test on UACC-62, 537 nM; with OVCAR-3 it was 1510 nM; in the test with SN12C, 1780 nM. Moreover, the GI50 in the test with DU-145 was 1100 nM; with MCF7, 257 nM.
Consider `COC(=O)c1ccc2c3c(n(CCCn4ccnc4)c(=O)c2c1)-c1ccccc1C3=O`, for which, in test [2], the Activity was found to be 50%. Further, the growth at 10 µM in [5] was found to be 62.1%. In addition, the GI50 with HOP-62 came to 589 nM; in the test on HCT-116, 398 nM; in [6], 490 nM; in the test on UACC-62 it was 100000 nM; in the test with OVCAR-3 it was 100000 nM; in the test with SN12C, 525 nM. Further, the GI50 with DU-145 is 692 nM; in the test with MCF7, 316 nM.
With `COC(=O)c1ccc2c3c(n(CCCN4CCOCC4)c(=O)c2c1)-c1ccccc1C3=O`, the Activity in test [2] was 20%. Also, the growth at 10 µM in [5] amounted to 87.5%.
The corresponding values for `O=C1c2ccccc2-c2c1c1cc(C(F)(F)F)ccc1c(=O)n2C[C@H](O)CO` are 20% and 82.7%.
The corresponding values for `CS(=O)(=O)c1ccc2c3c(n(C[C@H](O)CO)c(=O)c2c1)-c1ccccc1C3=O` are 50% and 96.7%.
Turning to `O=C1c2ccccc2-c2c1c1ccc(I)cc1c(=O)n2CCCN1CCOCC1`, the inhibition result in test [1], in test [2], in test [3] and in test [4] was “Active” in each case. Also, the Activity in [2] came to 20%. Also, the growth at 10 µM in test [5] is 96%.
As to `CSc1ccc2c3c(n(C[C@H](O)CO)c(=O)c2c1)-c1ccccc1C3=O`, the Activity in test [2] came to 20%. Also, in [5], the growth at 10 µM turned out to be 39.7%. Also, the GI50 is 1820 nM in the test with HOP-62; 741 nM in the test with HCT-116; 2340 nM in test [6]; 1380 nM with UACC-62; 4370 nM in the test with OVCAR-3; 1950 nM in the test with SN12C. Besides, the GI50 in the test with DU-145 came to 2510 nM; with MCF7, 427 nM.
Take `CS(=O)(=O)c1ccc2c3c(n(CCCn4ccnc4)c(=O)c2c1)-c1ccccc1C3=O`: the Activity in test [2] worked out at 50%. Also, the growth at 10 µM in [5] was 59.4%.

The GI50 is the concentration at which growth is held to half of that of the control.
